Consider 30 compounds from ChEMBL document CHEMBL4261506, “Synthesis and biological evaluation of N-alkyl naphthoimidazoles derived from β-lapachone against Trypanosoma cruzi bloodstream trypomastigotes” (Medchemcomm, 2017).

The first series deals with Trypanosoma cruzi. Kind of series: Trypanocidal activity against bloodstream trypomastigote stage of Trypanosoma cruzi Y isolated from parasite infected Swiss mouse assessed as induction of parasite lysis after 24 hrs by Neubauer chamber based cell counting method. Type of series: functional, organism-based.
Conditions: not given
The method in brief:
(§1)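 Y-strain bloodstream trypomastigotes at 5 × 10^6 cells per ml in DME medium plus 10% blood (some runs in DMES without blood), mixed 1:1 with compound diluted in DME at twice final concentration. DMSO final ≤0.1%. Incubated at 4 °C. Cells counted after 24 h; IC50 taken as the concentration giving 50% parasite lysis.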
On to `Cc1ccc(-c2nc3c([nH]2)c2c(c4ccccc43)OC(C)(C)CC2)cc1`, for which the IC50 is 37.5 µM.

A further series concerns Trypanosoma cruzi. The experiment in a line: Trypanocidal activity against trypomastigote stage of Trypanosoma cruzi. Type of series: functional, organism-based.
Conditions: not given
The method in brief: as §1
On to `CC1(C)CCc2c(c3ccccc3c3nc(-c4ccccc4)[nH]c23)O1`, for which half-maximal inhibition (IC50) required 37 µM.

A further series relates to Trypanosoma cruzi. Kind of series: Trypanocidal activity against bloodstream trypomastigote stage of Trypanosoma cruzi Y assessed as induction of parasite lysis after 24 hrs by Neubauer chamber based cell counting method.
Conditions: not given
Format: functional, organism-based. The method in brief: as §1
For `CC1(C)CCc2c(c3ccccc3c3nc(-c4ccc([N+](=O)[O-])cc4)[nH]c23)O1`, the 50% inhibitory concentration (IC50) was 250 µM.

For the compound `COc1ccccc1-c1nc2c([nH]1)c1c(c3ccccc32)OC(C)(C)CC1`, the half-maximal inhibitory concentration (IC50) is more than 6500 µM.

Consider `CC1(C)CCc2c(c3ccccc3c3nc(-c4ccc(C(F)(F)F)cc4)[nH]c23)O1`, for which the half-maximal inhibitory concentration (IC50) was determined as 250 µM.

Take `CC1(C)CCc2c(c3ccccc3c3nc(-c4cccs4)[nH]c23)O1`: the IC50 is 170 µM.

`Cc1cccc(-c2nc3c([nH]2)c2c(c4ccccc43)OC(C)(C)CC2)c1`: the IC50 is 37.5 µM.

As for `CCCCCCCCn1cnc2c3ccccc3c3c(c21)CCC(C)(C)O3`, the IC50 stood at 180 µM.

For `CC1(C)CCc2c(c3ccccc3c3nc[nH]c23)O1`, the IC50 came out at 89.5 µM.

`CCCCCCn1cnc2c3c(c4ccccc4c21)OC(C)(C)CC3`: the IC50 is 42.5 µM.

Take `CC1(C)CCc2c(c3ccccc3c3nc(-c4ccc(Cl)cc4Cl)[nH]c23)O1`: the IC50 was more than 4000 µM.

Consider `CCCn1cnc2c3ccccc3c3c(c21)CCC(C)(C)O3`, for which the 50% inhibitory concentration (IC50) is 172 µM.

Turning to `CC1(C)CCc2c(c3ccccc3c3nc(-c4ccccc4C#N)[nH]c23)O1`, the IC50 was more than 6500 µM.

Consider `CCCCn1cnc2c3c(c4ccccc4c21)OC(C)(C)CC3`, for which the half-inhibitory concentration (IC50) amounted to 106 µM.

As for `CCCCCCCn1cnc2c3c(c4ccccc4c21)OC(C)(C)CC3`, the half-maximal inhibitory concentration (IC50) came to 407 µM.

Consider `CC1(C)CCc2c(c3ccccc3c3nc(-c4c(Cl)cccc4Cl)[nH]c23)O1`, for which the IC50 stood at 2120 µM.

As to `CCCCCCCCn1cnc2c3c(c4ccccc4c21)OC(C)(C)CC3`, the IC50 was determined as 376 µM.

For `CCCCCCCCCn1cnc2c3ccccc3c3c(c21)CCC(C)(C)O3`, the 50% inhibitory concentration (IC50) came to 295 µM.

In the case of `CCCCCCCCCCCCn1cnc2c3c(c4ccccc4c21)OC(C)(C)CC3`, the IC50 is more than 500 µM.

With `CCCCCn1cnc2c3ccccc3c3c(c21)CCC(C)(C)O3`, the IC50 came out at 124 µM.

For `CC1(C)CCc2c(c3ccccc3c3nc(-c4cccc5ccccc45)[nH]c23)O1`, the IC50 was 1680 µM.

For `COc1cc(-c2nc3c([nH]2)c2c(c4ccccc43)OC(C)(C)CC2)ccc1O`, the IC50 turned out to be 252 µM.

As for `CCCCCCCCCn1cnc2c3c(c4ccccc4c21)OC(C)(C)CC3`, the IC50 amounted to 195 µM.

As for `CCCCCCn1cnc2c3ccccc3c3c(c21)CCC(C)(C)O3`, the IC50 was 31.5 µM.

Consider `CCCCn1cnc2c3ccccc3c3c(c21)CCC(C)(C)O3`, for which the IC50 stood at 123 µM.

On to `COc1ccc(-c2nc3c([nH]2)c2c(c4ccccc43)OC(C)(C)CC2)cc1`, for which the IC50 amounted to 250 µM.

Turning to `CCCn1cnc2c3c(c4ccccc4c21)OC(C)(C)CC3`, the IC50 was found to be 99.7 µM.

On to `CCCCCCCn1cnc2c3ccccc3c3c(c21)CCC(C)(C)O3`, for which the half-inhibitory concentration (IC50) was 99 µM.

Regarding `CCCCCCCCCCCCn1cnc2c3ccccc3c3c(c21)CCC(C)(C)O3`, the IC50 is 192 µM.

Regarding `CCCCCn1cnc2c3c(c4ccccc4c21)OC(C)(C)CC3`, the IC50 was found to be 92.7 µM.

The next series relates to Trypanosoma cruzi. The experiment in a line: Potency index, ratio of benznidazole IC50 to test compound IC50 for bloodstream trypomastigote stage of Trypanosoma cruzi Y.
Conditions: not given
Type of series: functional.
Take `CCCCCCn1cnc2c3c(c4ccccc4c21)OC(C)(C)CC3`: the “Ratio IC50” value is 2.2.

For `CCCCCCn1cnc2c3ccccc3c3c(c21)CCC(C)(C)O3`, the “Ratio IC50” value is on record as 3.2.

System in another series: not listed separately
The experiment in a line: Cytotoxicity against Swiss mouse peritoneal macrophages after 24 hrs by Prestoblue assay. Format: cell-based, Peritoneal macrophage. As to conditions: read-out: LC50.
Take `CCCCCCn1cnc2c3c(c4ccccc4c21)OC(C)(C)CC3`: the CC50 at 24 h was 117 µM.

For `CCCCCCn1cnc2c3ccccc3c3c(c21)CCC(C)(C)O3`, the CC50 at 24 h is 422 µM.

System in another series: not listed separately
Kind of series: Selectivity index, ratio of LC50 for Swiss mouse peritoneal macrophages to IC50 for bloodstream trypomastigote stage of Trypanosoma cruzi Y. Format: toxicity. As to conditions: read-out: Ratio LC50/IC50. The procedure, abridged: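 Y strain bloodstream trypomastigotes at 5 × 10^6 cells/ml in DME plus 10% blood, mixed 1:1 with compound at twice the final concentration, 24 h at 4 °C, counted; IC50 = 50% lysis. […] Index = LC50/IC50. DMSO final ≤0.1%.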
In the case of `CCCCCCn1cnc2c3c(c4ccccc4c21)OC(C)(C)CC3`, the selectivity ratio amounted to 2.7.

In the case of `CCCCCCn1cnc2c3ccccc3c3c(c21)CCC(C)(C)O3`, the selectivity ratio stood at 13.4.
